Cneo AK release: Cryptococcus neoformans lysis via adenylate kinase release; C. neoformans lysis, adenylate kinase release luminescence, 4 h; normalised: neutral wells 0, clomiphene wells 100; lysis activity, % at 15 µM; hit rate 0.2% among 360,000; AID 651654;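 active means mean lysis activity across replicates of at least 80%, whatever share of replicates individually reach that level; inactive means mean lysis activity below 80%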
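Material – Cryptococcus neoformans yeast cells · Quantity – 5 × 10^6 yeast cells/mL · Buffer or medium – YPD medium · Compound – single dose · Timing – 4 h static compound exposure, 37 °C, read 1 h post-reagent · Signal – adenylate kinase release luminescence · Read-out basis – lysis from increased AK signal · Benchmarks – Clomiphene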
DENV2 CPE rescue: protects cells from dengue virus 2 cytopathic effect; hit rate 1.7% among 350,000; CPE inhibition, % at 9.99 µM; AID 651640; DENV2-infected cells, cytopathic effect rescue, plate reader; in the data active means CPE inhibition above about 20%, passing the limit was not always enough; inconclusive means no clear call, values can overlap the other calls; tested in BHK-21 cells;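 further: 0% = median of neutral control wells and 100% = median of positive control wells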
PGC1a acetyl inh: lowers PGC1a acetylation signal in U2OS cells; AlphaScreen anti-acetyl-lysine; with virally co-expressed GCN5 acetyltransferase; inhibition, % at 15.6 µM; hit rate 0.17% among 350,000;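 active means every replicate shows inhibition of at least 40%; inconclusive means mean inhibition at least 40% but some replicate below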;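 further: 0% = neutral control wells and 100% = positive control wells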
F508del corr: CFTR F508del correction in bronchial cells; activity (quench increase), % at 7.58 µM; AID 720511; CFBE cells, YFP halide quenching; stimulated with forskolin plus potentiator P3; % fluorescence drop versus neutral controls; hit rate 0.36% among 350,000;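 active means mean added fluorescence quench of at least 8% versus neutral control, with both replicates also reaching 8%; inconclusive means only one of the mean or replicate conditions met; inactive means mean below 8% and not both replicates reaching 8%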;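 further: cells transiently co-express mutant CFTR-F508del with the halide-sensitive YFP; corrector assay measuring rescue of mutant channel to the surface after 24 h compound exposure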
Xi reactivation: reactivates the inactive X chromosome in mouse fibroblasts; XiGFP mouse fibroblasts, % GFP-positive cells imaging, 3 d; cells co-treated with 5-aza-dC sensitizer; scaled so ellipticine positive control = 100%; activation, % at 7.58 µM; hit rate 0.055% among 360,000; AID 743238;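 active means mean normalized replicate activation at least 10% and every replicate at or above 10%; inconclusive means only one of the two criteria met; inactive means mean below 10% and not all replicates reach 10%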;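 further: 0% = median of on-plate neutral control wells and 100% = ellipticine 6 µM median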
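Material: SV40-immortalized XiGFP fibroblast cells, line 68-5-11 | Buffer or medium: DMEM containing 5-aza-dC | Dosing: One concentration, pinned | Times: 3 d treatment, 15 min room-temperature fixation | Controls: Ellipticine 6 µM positive control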
FN deposition inh: fibronectin deposition inhibition. inhibition, % at 12.6 µM. hit rate 0.086% among 350,000. AH1F fibroblasts, Alexa488-fibronectin deposition fluorescence, overnight;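 active means mean inhibition across replicates of 30% or more, regardless of how many single replicates reach that level; inconclusive means mean under 30% yet at least half of replicates reach 30%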;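 further: positive control wells lacked labelled fibronectin entirely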
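test system = AH1F fibroblasts assembling fluorescent fibronectin matrix | quantity = 10000 AH1F cells per well | buffer or medium = DMEM plus 2% serum, read in PBS | doses = single dose, pinned | incubation = 1 h cell attachment, overnight exposure to compound and label | detection = fluorescence at 485 nm excitation, 525 nm emission | read-out basis = inhibition from reduced deposited-fibronectin fluorescence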
* = called active by the depositor; ? = inconclusive; . = no result given; ! = repeats disagree. This is a sample that favours compounds with a hit; in the whole collection about 1.9% have one here.

SMILES	Cneo AK release	DENV2 CPE rescue	PGC1a acetyl inh	F508del corr	Xi reactivation	FN deposition inh
COc1cc2ccccc2nn1	.	2	9	-1	0	-4
C/C=C/c1ccc([C@H]2[C@@H](CO)N[C@@H]2CNC(=O)C2CCC2)cc1	.	34*	.	-1	0	.
O=C(NC1CCCC1)N[C@H]1C=C[C@H](CC(=O)N2CCOCC2)O[C@H]1CO	-2	57*	0	0	0	10
O=C(c1ccc(F)cc1)N1CCCCN2[C@H](C1)[C@H](c1ccc(C#CC3(O)CCCC3)cc1)[C@@H]2CO	0	42*	-2	-1	0	.
O=C(COC(=O)c1ccc(NC(=O)C2CC=CCC2C(=O)O)cc1)c1ccccc1 (stereo not drawn)	-1	68*	4	-3	0	4
COc1cccc2oc3cc(C#Cc4ccccn4)ccc3c(=O)c12	.	48*	.	-3	0	24
C[C@@H]1CCCCO[C@H](CN(C)Cc2ccc(C(F)(F)F)cc2)[C@H](C)CN([C@@H](C)CO)C(=O)c2cc(NC(=O)CCCN(C)C)ccc2O1	3	0	-5	-2	0	.
Cc1ccccc1-c1cnc2c(c1)C(=O)N([C@@H](C)CO)C[C@H](C)[C@@H](CN(C)CC1CCCCC1)O2	0	-6	-16	-4	-1	.
Nc1[nH]c(C(=O)c2ccccc2)c(-c2ccccc2C(F)(F)F)c1C(=O)NCCc1c[nH]c2ccccc12	.	3	.	9.8*	0	-2
CCC(=O)N1CCCCN2[C@H](CO)[C@@H](c3ccc(-c4ccc(F)cc4)cc3)[C@H]2C1	1	31*	1	1	0	.
C[C@H](CO)N1C[C@H](C)[C@@H](CN(C)C(=O)Nc2ccc(C(F)(F)F)cc2)OCCCC[C@H](C)Oc2ccc(NC(=O)Nc3ccc(F)cc3)cc2C1=O	-2	0	0	9.3*	0	6
C[C@H](CO)N1C[C@H](C)[C@H](CN(C)C(=O)C2CCC2)Oc2ncc(-c3ccc(F)cc3)cc2C1=O	-3	8	10	-3	-1	1
C[C@H](CO)N1C[C@H](C)[C@H](CN(C)Cc2ccccc2)Oc2ccc(NS(=O)(=O)c3ccc(Cl)cc3)cc2CC1=O	-5	28*	.	-1	0	.
Cc1cccc(NC(=S)NC(C)CCc2ccccc2)c1 (stereo not drawn)	6	45*	.	5	0	2
CCOC(=O)N1CCN(C(=O)CNC(=O)c2ccc(Cl)cc2Cl)CC1	0	0	8	-2	0	-5
COc1cccc(NC(=O)N[C@H]2CC[C@H](CC(=O)N3CCCCC3)O[C@H]2CO)c1	-17	10	-4	0	0	.
Nc1[nH]c(C(=O)c2ccccc2)c(-c2ccc(Cl)cc2)c1C(=O)c1c[nH]c2ccccc12	.	28*	.	-1	0	3
Cc1nnc(SCC(=O)Nc2ccccc2F)n1Cc1ccco1	5	64*	-1	0	1	0
CC(C)COCC(O)CCC(=O)NNC(=S)Nc1ccccc1 (stereo not drawn)	.	94*	.	-1	0	-4
COc1ccc(-c2nc(SCC(=O)Nc3cccc(S(N)(=O)=O)c3)n[nH]2)cc1	-4	4	-5	4	1	2
C[C@@H](NC(=O)[C@@H]1N[C@@H]2c3ccc(C4=CCCCC4)c(=O)n3C[C@@H]2[C@H]1CO)c1ccccc1	-6	9	.	1	0	.
Cc1noc(C)c1NC(=O)Nc1ccc2c(c1)CC(=O)N([C@H](C)CO)C[C@@H](C)[C@@H](CN(C)Cc1ccc(Cl)c(Cl)c1)O2	0	9	1	7	0	.
NC(=O)NCC#Cc1ccc2c(c1)[C@]1(C(=O)N2)[C@H](C(=O)O)[C@H]2C(=O)O[C@H](c3ccccc3)[C@H](c3ccccc3)N2[C@@H]1c1ccc(O)cc1	-3	-17	11	1	.	.
C[C@@H]1CN([C@H](C)CO)C(=O)c2cc(NS(=O)(=O)c3ccc(Cl)cc3)ccc2O[C@@H]1CN(C)Cc1ccc(-c2ccccc2)cc1	6	-17	-2	9.4*	0	20
COc1ccc2c3c([nH]c2c1)[C@@H](CO)N(S(=O)(=O)c1cn(C)cn1)CC31CCN(Cc2ccccc2)CC1	.	.	.	.	0	.
SMILES	Cneo AK release	DENV2 CPE rescue	PGC1a acetyl inh	F508del corr	Xi reactivation	FN deposition inh
CC(NC(=O)CN1CCN(c2cccc(Cl)c2)CC1)c1ccccc1 (stereo not drawn)	-6	44*	8	-1	0	-1
O=C(C[C@@H]1C[C@@H]2c3cc(NC(=O)Nc4ccccc4F)ccc3O[C@@H]2[C@H](CO)O1)NC1CCCC1	0	49*	-8	-1	0	-12
O=C1CCC(=O)N(O)CCCCCNC(=O)CCC(=O)N(O)CCCCNC(=O)CCC(=O)N(O)CCCCCN1	9	87*	6	-3	.	.
COCC(=O)Nc1ccc2c(c1)C(=O)N(C)[C@H]1CC[C@H](CC(=O)OC)O[C@H]1CO2	2	7	4	-2	0	2
CCCNC(=O)N1CC2(CN(Cc3cccc(OC)c3)C2)c2c([nH]c3cc(OC)ccc23)[C@H]1CO	.	1	.	3	0	.
COc1ccc(S(=O)(=O)Nc2ccc3c(c2)C(=O)N([C@H](C)CO)C[C@H](C)[C@H](CN(C)C(=O)CCCN(C)C)OCCCC[C@H](C)O3)cc1	1	22*	4	-1	-1	.
N#Cc1c(-c2ccccc2F)cc(C2CC2)nc1SCC(=O)c1cccs1	-1	.	-3	.	60*	-11
COCCNC(=O)[C@H]1[C@H](CO)[C@H]2Cn3c(ccc(-c4ccccc4F)c3=O)[C@H]2N1C(=O)C1CC1	-5	-3	.	-1	0	.
O=C(CC1CC1)Nc1ccc2c(c1)[C@H]1C[C@@H](CC(=O)NC3CCCCC3)O[C@@H](CO)[C@H]1O2	-1	-1	-2	-3	1	13
CCCN(C)C[C@H]1OCCCC[C@@H](C)Oc2ccc(NC(=O)NC(C)C)cc2C(=O)N([C@@H](C)CO)C[C@H]1C	92*	2	-1	0	0	8
